# System: Candida albicans
# Experiment: Antifungal activity against Candida albicans ATCC 44859 after 48 hrs by microdilution method
# Format: functional
# Settings: ATCC 44859, 48 h; call rule not given here
# How it was run: (§1)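 Yeasts held on Sabouraud dextrose agar. MIC by NCCLS M27-A broth microdilution in RPMI 1640 with L-glutamine, buffered with 0.165 M MOPS to pH 7.0. Compounds in DMSO (≤2% final), twofold dilutions 500–0.48. Final inoculum 5 × 10³ ± 0.2 cfu mL⁻¹. Incubated at 35 °C; absorbance at 540 nm read at 24 and 48 h. MIC is 80% growth inhibition versus control; run twice in duplicate.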
row,MIC80 [µM],SMILES
1,1.95,CC(=O)OCC1C=C(c2ccc(Br)cc2)C(=O)O1 (stereo not drawn)
2,31.2,COCC1C=C(c2ccc(Br)cc2)C(=O)O1 (stereo not drawn)

# System: Candida albicans
# Experiment: Antifungal activity against Candida albicans ATCC 90028 after 24 hrs by microdilution method
# Format: functional
# Settings: ATCC 90028, 24 h
# How it was run: as §1
row,MIC80 [µM],SMILES
1,3.9,CC(=O)OCC1C=C(c2ccc(Br)cc2)C(=O)O1 (stereo not drawn)
2,31.2,COCC1C=C(c2ccc(Br)cc2)C(=O)O1 (stereo not drawn)

# System: Candida albicans
# Experiment: Antifungal activity against Candida albicans ATCC 90028 after 48 hrs by microdilution method
# Format: functional
# Settings: ATCC 90028, 48 h
# How it was run: as §1
row,MIC80 [µM],SMILES
1,3.9,CC(=O)OCC1C=C(c2ccc(Br)cc2)C(=O)O1 (stereo not drawn)
2,31.2,COCC1C=C(c2ccc(Br)cc2)C(=O)O1 (stereo not drawn)

# System: Candida parapsilosis
# Experiment: Antifungal activity against Candida parapsilosis ATCC 22019 after 24 hrs by microdilution method
# Format: functional
# Settings: Lodderomyces parapsilosis, ATCC 22019, 24 h
# How it was run: as §1
row,MIC80 [µM],SMILES
1,3.9,CC(=O)OCC1C=C(c2ccc(Br)cc2)C(=O)O1 (stereo not drawn)
2,125,COCC1C=C(c2ccc(Br)cc2)C(=O)O1 (stereo not drawn)

# System: Candida parapsilosis
# Experiment: Antifungal activity against Candida parapsilosis ATCC 22019 after 48 hrs by microdilution method
# Format: functional
# Settings: Lodderomyces parapsilosis, ATCC 22019, 48 h
# How it was run: as §1
row,MIC80 [µM],SMILES
1,15.6,CC(=O)OCC1C=C(c2ccc(Br)cc2)C(=O)O1 (stereo not drawn)
2,250,COCC1C=C(c2ccc(Br)cc2)C(=O)O1 (stereo not drawn)

# System: Pichia kudriavzevii
# Experiment: Antifungal activity against Candida krusei ATCC 6258 after 24 hrs by microdilution method
# Format: functional
# Settings: ATCC 6258, 24 h
# How it was run: as §1
row,MIC80 [µM],SMILES
1,3.9,CC(=O)OCC1C=C(c2ccc(Br)cc2)C(=O)O1 (stereo not drawn)
2,250,COCC1C=C(c2ccc(Br)cc2)C(=O)O1 (stereo not drawn)

# System: Pichia kudriavzevii
# Experiment: Antifungal activity against Candida krusei ATCC 6258 after 48 hrs by microdilution method
# Format: functional
# Settings: ATCC 6258, 48 h
# How it was run: as §1
row,MIC80 [µM],SMILES
1,7.81,CC(=O)OCC1C=C(c2ccc(Br)cc2)C(=O)O1 (stereo not drawn)
2,250,COCC1C=C(c2ccc(Br)cc2)C(=O)O1 (stereo not drawn)

# System: Pichia kudriavzevii
# Experiment: Antifungal activity against Candida krusei E28 after 24 hrs by microdilution method
# Format: functional
# Settings: E28, 24 h
# How it was run: as §1
row,MIC80 [µM],SMILES
1,7.81,CC(=O)OCC1C=C(c2ccc(Br)cc2)C(=O)O1 (stereo not drawn)
2,250,COCC1C=C(c2ccc(Br)cc2)C(=O)O1 (stereo not drawn)

# System: Pichia kudriavzevii
# Experiment: Antifungal activity against Candida krusei E28 after 48 hrs by microdilution method
# Format: functional
# Settings: E28, 48 h
# How it was run: as §1
row,MIC80 [µM],SMILES
1,7.81,CC(=O)OCC1C=C(c2ccc(Br)cc2)C(=O)O1 (stereo not drawn)
2,500,COCC1C=C(c2ccc(Br)cc2)C(=O)O1 (stereo not drawn)

# System: Candida tropicalis
# Experiment: Antifungal activity against Candida tropicalis 156 after 24 hrs by microdilution method
# Format: functional
# Settings: Candida tropicalis, 156, 24 h
# How it was run: as §1
row,MIC80 [µM],SMILES
1,7.81,CC(=O)OCC1C=C(c2ccc(Br)cc2)C(=O)O1 (stereo not drawn)
2,62.5,COCC1C=C(c2ccc(Br)cc2)C(=O)O1 (stereo not drawn)

# System: Candida tropicalis
# Experiment: Antifungal activity against Candida tropicalis 156 after 48 hrs by microdilution method
# Format: functional
# Settings: Candida tropicalis, 156, 48 h
# How it was run: as §1
row,MIC80 [µM],SMILES
1,7.81,CC(=O)OCC1C=C(c2ccc(Br)cc2)C(=O)O1 (stereo not drawn)
2,62.5,COCC1C=C(c2ccc(Br)cc2)C(=O)O1 (stereo not drawn)

# System: Nakaseomyces glabratus
# Experiment: Antifungal activity against Candida glabrata 20/I after 24 hrs by microdilution method
# Format: functional
# Settings: not given
# How it was run: as §1
row,MIC80 [µM],SMILES
1,1.95,CC(=O)OCC1C=C(c2ccc(Br)cc2)C(=O)O1 (stereo not drawn)
2,125,COCC1C=C(c2ccc(Br)cc2)C(=O)O1 (stereo not drawn)

# System: Nakaseomyces glabratus
# Experiment: Antifungal activity against Candida glabrata 20/I after 48 hrs by microdilution method
# Format: functional
# Settings: not given
# How it was run: as §1
row,MIC80 [µM],SMILES
1,1.95,CC(=O)OCC1C=C(c2ccc(Br)cc2)C(=O)O1 (stereo not drawn)
2,125,COCC1C=C(c2ccc(Br)cc2)C(=O)O1 (stereo not drawn)

# System: Clavispora lusitaniae
# Experiment: Antifungal activity against Candida lusitaniae 2446/I after 24 hrs by microdilution method
# Format: functional
# Settings: not given
# How it was run: as §1
row,MIC80 [µM],SMILES
1,3.9,CC(=O)OCC1C=C(c2ccc(Br)cc2)C(=O)O1 (stereo not drawn)
2,62.5,COCC1C=C(c2ccc(Br)cc2)C(=O)O1 (stereo not drawn)

# System: Clavispora lusitaniae
# Experiment: Antifungal activity against Candida lusitaniae 2446/I after 48 hrs by microdilution method
# Format: functional
# Settings: not given
# How it was run: as §1
row,MIC80 [µM],SMILES
1,7.81,CC(=O)OCC1C=C(c2ccc(Br)cc2)C(=O)O1 (stereo not drawn)
2,125,COCC1C=C(c2ccc(Br)cc2)C(=O)O1 (stereo not drawn)

# System: Trichosporon beigelii
# Experiment: Antifungal activity against Trichosporon beigelii 1188 after 24 hrs by microdilution method
# Format: functional
# Settings: Trichosporon beigelii, 1188, 24 h
# How it was run: as §1
row,MIC80 [µM],SMILES
1,7.81,CC(=O)OCC1C=C(c2ccc(Br)cc2)C(=O)O1 (stereo not drawn)
2,62.5,COCC1C=C(c2ccc(Br)cc2)C(=O)O1 (stereo not drawn)

# System: Trichosporon beigelii
# Experiment: Antifungal activity against Trichosporon beigelii 1188 after 48 hrs by microdilution method
# Format: functional
# Settings: Trichosporon beigelii, 1188, 48 h
# How it was run: as §1
row,MIC80 [µM],SMILES
1,7.81,CC(=O)OCC1C=C(c2ccc(Br)cc2)C(=O)O1 (stereo not drawn)
2,125,COCC1C=C(c2ccc(Br)cc2)C(=O)O1 (stereo not drawn)

# System: Aspergillus fumigatus
# Experiment: Antifungal activity against Aspergillus fumigatus 231 after 24 hrs by microdilution method
# Format: functional
# Settings: Aspergillus fumigatus, 231, 24 h
# How it was run: (§2)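 Filamentous strains held on Sabouraud dextrose agar. NCCLS M27-A broth microdilution in RPMI 1640 with L-glutamine and 0.165 M MOPS, pH 7.0. DMSO diluent ≤2% final; twofold dilutions 500–0.48. Inoculum 5 × 10³ ± 0.2 cfu mL⁻¹ final.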
row,MIC80 [µM],SMILES
1,0.98,CC(=O)OCC1C=C(c2ccc(Br)cc2)C(=O)O1 (stereo not drawn)
2,31.2,COCC1C=C(c2ccc(Br)cc2)C(=O)O1 (stereo not drawn)

# System: Aspergillus fumigatus
# Experiment: Antifungal activity against Aspergillus fumigatus 231 after 48 hrs by microdilution method
# Format: functional
# Settings: Aspergillus fumigatus, 231, 48 h
# How it was run: as §2
row,MIC80 [µM],SMILES
1,3.91,CC(=O)OCC1C=C(c2ccc(Br)cc2)C(=O)O1 (stereo not drawn)
2,62.5,COCC1C=C(c2ccc(Br)cc2)C(=O)O1 (stereo not drawn)

# System: Lichtheimia corymbifera
# Experiment: Antifungal activity against Absidia corymbifera 272 after 24 hrs by microdilution method
# Format: functional
# Settings: Lichtheimia corymbifera, 272, 24 h
# How it was run: as §2
row,MIC80 [µM],SMILES
1,7.81,CC(=O)OCC1C=C(c2ccc(Br)cc2)C(=O)O1 (stereo not drawn)
2,125,COCC1C=C(c2ccc(Br)cc2)C(=O)O1 (stereo not drawn)

# System: Lichtheimia corymbifera
# Experiment: Antifungal activity against Absidia corymbifera 272 after 48 hrs by microdilution method
# Format: functional
# Settings: Lichtheimia corymbifera, 272, 48 h
# How it was run: as §2
row,MIC80 [µM],SMILES
1,15.6,CC(=O)OCC1C=C(c2ccc(Br)cc2)C(=O)O1 (stereo not drawn)
2,250,COCC1C=C(c2ccc(Br)cc2)C(=O)O1 (stereo not drawn)

# System: Trichophyton mentagrophytes
# Experiment: Antifungal activity against Trichophyton mentagrophytes 445 after 72 hrs by microdilution method
# Format: functional
# Settings: Trichophyton mentagrophytes, 445, 72 h
# How it was run: (§3)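 Dermatophyte held on Sabouraud dextrose agar. M27-A microdilution in MOPS-buffered (0.165 M, pH 7.0) RPMI 1640 with L-glutamine. DMSO ≤2% final; twofold dilutions 500–0.48. Inoculum 5 × 10³ ± 0.2 cfu mL⁻¹ final. Incubated at 35 °C; MIC read visually at 72 and 120 h as 80% inhibition of control growth; determined twice in duplicate.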
row,MIC80 [µM],SMILES
1,1.95,CC(=O)OCC1C=C(c2ccc(Br)cc2)C(=O)O1 (stereo not drawn)
2,31.2,COCC1C=C(c2ccc(Br)cc2)C(=O)O1 (stereo not drawn)

# System: Trichophyton mentagrophytes
# Experiment: Antifungal activity against Trichophyton mentagrophytes 445 after 120 hrs by microdilution method
# Format: functional
# Settings: Trichophyton mentagrophytes, 445, 120 h
# How it was run: as §3
row,MIC80 [µM],SMILES
1,3.9,CC(=O)OCC1C=C(c2ccc(Br)cc2)C(=O)O1 (stereo not drawn)
2,31.2,COCC1C=C(c2ccc(Br)cc2)C(=O)O1 (stereo not drawn)

# System: HL-60
# Experiment: Cytostatic activity against human HL60 cells after 72 hrs by XTT assay
# Format: functional, cell-based
# Settings: Homo sapiens, HL-60, 72 h; read-out: IC50
# How it was run: (§4)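 Leukemia cells (L1210 ATCC CCL 219, CCRF-CEM ATCC CCL 119, HL-60 ATCC CCL 240) grown in 24-well plates in RPMI 1640 with fetal calf serum. Growth assessed 72 h after drug addition. Viability measured by XTT spectrophotometric assay; potency given as IC50.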
row,IC50 [µM],SMILES
1,16,COCC1C=C(c2ccc(Br)cc2)C(=O)O1 (stereo not drawn)

# System: HeLa S3
# Experiment: Cytostatic activity against human HeLaS3 cells after 72 hrs by XTT assay
# Format: functional, cell-based
# Settings: not given
row,IC50,SMILES
1,Not Active,COCC1C=C(c2ccc(Br)cc2)C(=O)O1 (stereo not drawn)

# System: CCRF-CEM
# Experiment: Cytostatic activity against human CCRF-CEM cells after 72 hrs by XTT assay
# Format: functional, cell-based
# Settings: Homo sapiens, CCRF-CEM, 72 h; read-out: IC50
# How it was run: as §4
row,IC50 [µM],SMILES
1,2.21,COCC1C=C(c2ccc(Br)cc2)C(=O)O1 (stereo not drawn)

# System: not listed separately
# Experiment: Chemical stability in tetrahydrofuran solution at 4.7 mg after 24 hrs in room temperature by HPLC analysis
# Format: physicochemical
# Settings: not given
row,Stability,SMILES
1,Stable,CC(=O)OCC1C=C(c2ccc(Br)cc2)C(=O)O1 (stereo not drawn)

# System: not listed separately
# Experiment: Chemical stability in DMSO solution at 4.7 mg after 24 hrs in room temperature by HPLC analysis
# Format: physicochemical
# Settings: not given
row,Stability [h],SMILES
1,< 3,CC(=O)OCC1C=C(c2ccc(Br)cc2)C(=O)O1 (stereo not drawn)

# System: Candida albicans
# Experiment: Antifungal activity against Candida albicans ATCC 44859 after 24 hrs by microdilution method
# Format: functional
# Settings: ATCC 44859, 24 h
# How it was run: as §1
row,MIC80 [µM],SMILES
1,0.49,CC(=O)OCC1C=C(c2ccc(Br)cc2)C(=O)O1 (stereo not drawn)
2,15.6,COCC1C=C(c2ccc(Br)cc2)C(=O)O1 (stereo not drawn)

# Reference: ChEMBL document CHEMBL1157589, “Antifungal 3,5-disubstituted furanones: From 5-acyloxymethyl to 5-alkylidene derivatives” (Bioorg Med Chem, 2010)
